Source: ChEMBL document CHEMBL4257594 (J Med Chem, 2018)
pEC50, pIC50: −log10 of the molar value. Calls of active or inactive are those of the source. The calls are words filed in the database; no cut-off is given here.

Experiments:
[1] = system: HUVEC; assay: Anti-angiogenic activity against HUVEC after 24 hrs by scintillation counting based [3H]-thymidine incorporation assay; assay type: functional, cell-based; settings: Homo sapiens
Outline: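 HUVEC seeded at 2000 cells/well and left to settle overnight, then drug added in triplicate for 24 h. Mean ± SD of three independent experiments run in triplicate.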

[2] = target: T1, Cytochrome P450 3A4 (Homo sapiens, UniProt P08684); assay: (§1) Inhibition of human liver microsome CYP3A4 at 1 uM expressed in baculosomes using fluorogenic-DBOMF as substrate preincubated for 10 mins followed by substrate addition and measured after 60 mins by fluorescence based assay; assay type: ADME, microsomes; settings: microsomes, 1 h, 1 µM
Outline: (§2)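 CYP3A4 baculosomes preincubated with drug at 1 µM for 10 min at 37 °C before Vivid green substrate added. Fluorescence (ex/em 485/520) read 60 min after substrate addition. Percent inhibition set against 10 μM ketoconazole as the 100% control; mean ± SD of three independent experiments run in triplicate.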

[3] = target: CYP3A4 (Homo sapiens, UniProt P08684); assay: as §1; assay type: ADME, microsomes; settings: recombinant CYP3A4 expressed in baculosomes, probe DBOMF (fluorogenic); outline: as §2
[4] = target: T1, Cytochrome P450 3A4; assay: Inhibition of human liver microsome CYP3A4 expressed in baculosomes using fluorogenic-DBOMF as substrate preincubated for 10 mins followed by substrate addition and measured after 60 mins by fluorescence based assay; assay type: ADME, microsomes
[5] = target: T2, NPC intracellular cholesterol transporter 1 (Homo sapiens) (UniProt O15118); assay: Binding affinity to NPC1 in HUVEC assessed as increase in cholesterol accumulation in late endosome/lysosome at 0.2 uM after 14 hrs by filipin staining-based confocal microscopy; assay type: cell-based
T2 sequence (whole entry): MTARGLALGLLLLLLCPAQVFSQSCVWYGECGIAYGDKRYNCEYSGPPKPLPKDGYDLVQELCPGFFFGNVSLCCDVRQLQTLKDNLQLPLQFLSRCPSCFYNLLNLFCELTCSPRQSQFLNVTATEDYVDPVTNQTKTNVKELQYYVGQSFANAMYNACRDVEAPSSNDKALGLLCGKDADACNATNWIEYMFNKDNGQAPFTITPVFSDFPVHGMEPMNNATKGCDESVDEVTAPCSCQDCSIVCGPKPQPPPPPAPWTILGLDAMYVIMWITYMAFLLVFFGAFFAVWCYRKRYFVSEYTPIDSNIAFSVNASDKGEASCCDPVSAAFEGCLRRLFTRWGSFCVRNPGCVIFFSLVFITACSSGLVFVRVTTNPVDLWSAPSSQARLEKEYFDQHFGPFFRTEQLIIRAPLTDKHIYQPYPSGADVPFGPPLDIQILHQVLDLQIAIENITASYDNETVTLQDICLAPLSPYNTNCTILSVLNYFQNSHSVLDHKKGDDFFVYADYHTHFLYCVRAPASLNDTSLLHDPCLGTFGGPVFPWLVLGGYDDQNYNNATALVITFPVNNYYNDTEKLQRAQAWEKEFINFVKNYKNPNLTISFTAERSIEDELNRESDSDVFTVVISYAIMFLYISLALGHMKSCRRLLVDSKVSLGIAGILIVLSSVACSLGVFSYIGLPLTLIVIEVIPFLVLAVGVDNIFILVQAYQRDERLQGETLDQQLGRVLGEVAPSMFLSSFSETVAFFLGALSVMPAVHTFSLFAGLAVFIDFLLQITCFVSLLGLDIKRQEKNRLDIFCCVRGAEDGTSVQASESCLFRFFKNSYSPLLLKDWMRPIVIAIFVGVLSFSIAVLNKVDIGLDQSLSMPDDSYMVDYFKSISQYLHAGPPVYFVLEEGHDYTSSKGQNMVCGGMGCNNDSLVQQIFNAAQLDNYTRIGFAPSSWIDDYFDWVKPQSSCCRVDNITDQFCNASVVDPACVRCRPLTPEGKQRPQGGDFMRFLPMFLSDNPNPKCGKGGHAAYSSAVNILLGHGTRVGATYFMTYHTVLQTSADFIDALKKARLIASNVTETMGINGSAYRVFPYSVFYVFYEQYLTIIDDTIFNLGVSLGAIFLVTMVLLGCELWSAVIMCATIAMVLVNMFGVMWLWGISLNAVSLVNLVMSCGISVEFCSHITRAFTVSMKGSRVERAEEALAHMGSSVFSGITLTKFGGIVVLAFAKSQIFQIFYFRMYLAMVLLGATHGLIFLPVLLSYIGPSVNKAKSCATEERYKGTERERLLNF
Outline: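 Methods give HUVEC (2,000) on chamber slides, settled overnight, then 0.1 µM drug or DMSO for 14 h; legend gives 0.2 μM for 24 h. Cells fixed in 4% paraformaldehyde for 15 min, then stained with 50 µg/ml filipin for 1 h in the dark. Imaged by confocal microscopy at 360/460 nm.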

[6] = target: Non-selective voltage-gated ion channel VDAC1 (Homo sapiens) (UniProt P21796); assay: Binding affinity to VDAC1 in HUVEC assessed as AMPK phosphorylation at Thr172 residue after 24 hrs by Western blot analysis; assay type: cell-based
[7] = target: Non-selective voltage-gated ion channel VDAC1 (Homo sapiens) (UniProt P21796); assay: Binding affinity to VDAC1 in HUVEC assessed as ACC1 phosphorylation at Ser79 residue at 0.01 to 1 uM after 24 hrs by Western blot analysis; assay type: cell-based
Outline: (§3)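 HUVEC treated with 0.01, 0.03, 0.1, 0.3 or 1 μM drug, or DMSO, for 24 h. Lysed in RIPA buffer, protein normalized, then run on Western blot: 5% BSA block 1 h, primary antibody overnight at 4 °C, secondary 1 h, chemiluminescence imaging. Band gray value and area quantified; mean ± SD of three independent experiments.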

[8] = system: HUVEC; assay: Binding affinity to NPC1/VDAC1 in HUVEC assessed as reduction in mTOR phosphorylation at Ser2481 residue up to 1 uM after 24 hrs Western blot analysis; assay type: cell-based; settings: Homo sapiens; outline: as §3
[9] = system: HUVEC; assay: Binding affinity to NPC1/VDAC1 in HUVEC assessed as reduction in mTOR-mediated S6K phosphorylation at Thr389 residue up to 1 uM after 24 hrs Western blot analysis; assay type: cell-based; settings: Homo sapiens; outline: as §3
[10] = target: Non-selective voltage-gated ion channel VDAC1 (Homo sapiens) (UniProt P21796); assay: Binding affinity to VDAC1 (unknown origin) at 10 uM using itraconazole as probe by photoaffinity probe competitor assay
[11] = system: HUVEC; assay: Antiangiogenic activity in HUVEC assessed as inhibition of tube formation at 5 uM after 24 hrs by matrigel assay relative to control; assay type: functional; settings: Homo sapiens
Outline: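 HUVEC (70,000 per well) plated on Matrigel-coated wells in medium containing drug or DMSO. After 24 h, stained with 2 μM calcein AM for 15 min, medium replaced, and tube networks imaged by fluorescence microscopy. Total tube length quantified from the images and compared with DMSO.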

Sequence of CYP3A4 (P08684 whole entry): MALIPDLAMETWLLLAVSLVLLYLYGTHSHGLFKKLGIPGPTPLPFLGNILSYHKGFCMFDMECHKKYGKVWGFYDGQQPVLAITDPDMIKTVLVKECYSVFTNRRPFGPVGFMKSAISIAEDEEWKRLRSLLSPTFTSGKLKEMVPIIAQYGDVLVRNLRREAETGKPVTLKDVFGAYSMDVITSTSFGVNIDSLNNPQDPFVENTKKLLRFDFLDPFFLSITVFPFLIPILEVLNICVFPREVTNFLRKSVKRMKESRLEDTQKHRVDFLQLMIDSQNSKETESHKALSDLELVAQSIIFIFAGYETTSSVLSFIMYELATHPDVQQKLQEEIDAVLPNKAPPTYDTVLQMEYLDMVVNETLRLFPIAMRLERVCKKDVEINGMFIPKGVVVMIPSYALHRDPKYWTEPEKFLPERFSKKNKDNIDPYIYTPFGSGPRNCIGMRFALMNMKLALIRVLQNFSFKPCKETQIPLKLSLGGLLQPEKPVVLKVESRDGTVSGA
T1 sequence (P08684 whole entry): as above
Sequence of Non-selective voltage-gated ion channel VDAC1 (Homo sapiens) (P21796 whole entry): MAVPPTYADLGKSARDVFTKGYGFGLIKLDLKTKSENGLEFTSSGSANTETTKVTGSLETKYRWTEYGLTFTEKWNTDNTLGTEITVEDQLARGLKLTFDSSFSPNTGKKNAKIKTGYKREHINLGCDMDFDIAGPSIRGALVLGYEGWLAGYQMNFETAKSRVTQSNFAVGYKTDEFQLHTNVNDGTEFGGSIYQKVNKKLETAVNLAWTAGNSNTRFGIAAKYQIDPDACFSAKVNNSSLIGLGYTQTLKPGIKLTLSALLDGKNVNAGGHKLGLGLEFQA

SMILES | pIC50 [1] | inhibition at 1 h, 1 µM [3] [%] | other results
CCC(C)n1ncn(-c2ccc(N3CCN(c4ccc(OC[C@@H]5CO[C@@](Cn6cc(C(F)(F)F)nc6C)(c6ccc(Cl)cc6Cl)O5)cc4)CC3)cc2)c1=O (some centres undefined) | 6.36 | – | inhibition (INH) [2]: Not Active
CCC(C)n1ncn(-c2ccc(N3CCN(c4ccc(OC[C@@H]5CO[C@@](CBr)(c6ccc(Cl)cc6Cl)O5)cc4)CC3)cc2)c1=O (some centres undefined) | 6.24 | 3 | –
CCC(C)n1ncn(-c2ccc(N3CCN(c4ccc(OC[C@@H]5CO[C@@](Cn6ccnc6C)(c6ccc(Cl)cc6Cl)O5)cc4)CC3)cc2)c1=O (some centres undefined) | 6.76 | 71 | –
CCC(C)n1ncn(-c2ccc(N3CCN(c4ccc(OC[C@@H]5CO[C@@](Cn6ncnn6)(c6ccc(Cl)cc6Cl)O5)cc4)CC3)cc2)c1=O (some centres undefined) | 6.91 | 17 | –
CCC(C)n1ncn(-c2ccc(N3CCN(c4ccc(OC[C@@H]5CO[C@@](Cn6c(C)cnc6C)(c6ccc(Cl)cc6Cl)O5)cc4)CC3)cc2)c1=O (some centres undefined) | 6.12 | 23 | –
CCC(C)n1ncn(-c2ccc(N3CCN(c4ccc(OC[C@@H]5CO[C@@](Cc6ccccc6)(c6ccc(Cl)cc6Cl)O5)cc4)CC3)cc2)c1=O (some centres undefined) | 6.29 | – | inhibition (INH) [2]: Not Active
CCC(C)n1ncn(-c2ccc(N3CCN(c4ccc(OC[C@@H]5CO[C@@](Cn6cccn6)(c6ccc(Cl)cc6Cl)O5)cc4)CC3)cc2)c1=O (some centres undefined) | 6.51 | – | inhibition (INH) [2]: Not Active
CCC(C)n1ncn(-c2ccc(N3CCN(c4ccc(OC[C@@H]5CO[C@@](Cn6nnnc6-c6ccccc6)(c6ccc(Cl)cc6Cl)O5)cc4)CC3)cc2)c1=O (some centres undefined) | 6.92 | 18 | –
CCC(C)n1ncn(-c2ccc(N3CCN(c4ccc(OC[C@@H]5CO[C@@](Cn6nnnc6C)(c6ccc(Cl)cc6Cl)O5)cc4)CC3)cc2)c1=O (some centres undefined) | 7.00 | 7 | –
CCC(C)n1ncn(-c2ccc(N3CCN(c4ccc(OC[C@@H]5CO[C@@](Cn6cnc(C)c6)(c6ccc(Cl)cc6Cl)O5)cc4)CC3)cc2)c1=O (some centres undefined) | 6.99 | 98 | –
CCC(C)n1ncn(-c2ccc(N3CCN(c4ccc(OC[C@@H]5CO[C@@](CN6CCOCC6)(c6ccc(Cl)cc6Cl)O5)cc4)CC3)cc2)c1=O (some centres undefined) | 5.93 | 16 | –
CCC(C)n1ncn(-c2ccc(N3CCN(c4ccc(OC[C@@H]5CO[C@@](Cn6cc(C)nc6C)(c6ccc(Cl)cc6Cl)O5)cc4)CC3)cc2)c1=O (some centres undefined) | 6.31 | 38 | –
CCC(C)n1ncn(-c2ccc(N3CCN(c4ccc(OC[C@@H]5CO[C@@](Cn6cnnn6)(c6ccc(Cl)cc6Cl)O5)cc4)CC3)cc2)c1=O (some centres undefined) | – | 2 | pEC50 [4]: < 4.70; Activity [5]: Active; Activity [6]: Dose-dependent effect; Activity [7]: Active; Activity [8]: Active; Activity [9]: Active; Activity [10]: Active
CCC(C)n1ncn(-c2ccc(N3CCN(c4ccc(OC[C@@H]5CO[C@@](Cn6nc(C)nc6C)(c6ccc(Cl)cc6Cl)O5)cc4)CC3)cc2)c1=O (some centres undefined) | 6.66 | 27 | –
CCC(C)n1ncn(-c2ccc(N3CCN(c4ccc(OC[C@@H]5CO[C@@](CN6CCNCC6)(c6ccc(Cl)cc6Cl)O5)cc4)CC3)cc2)c1=O (some centres undefined) | 6.22 | 91 | –
CCC(C)n1ncn(-c2ccc(N3CCN(c4ccc(OC[C@@H]5CO[C@@](Cn6ccnc6)(c6ccc(Cl)cc6Cl)O5)cc4)CC3)cc2)c1=O (some centres undefined) | 7.07 | 99 | –
CCc1nccn1C[C@@]1(c2ccc(Cl)cc2Cl)OC[C@@H](COc2ccc(N3CCN(c4ccc(-n5cnn(C(C)CC)c5=O)cc4)CC3)cc2)O1 (some centres undefined) | 6.65 | 7 | –
CCC(C)n1ncn(-c2ccc(N3CCN(c4ccc(OC[C@@H]5CO[C@@](CN(C)C)(c6ccc(Cl)cc6Cl)O5)cc4)CC3)cc2)c1=O (some centres undefined) | 5.85 | – | inhibition (INH) [2]: Not Active
CCC(C)n1ncn(-c2ccc(N3CCN(c4ccc(OC[C@@H]5CO[C@@](CN6CCN(C)CC6)(c6ccc(Cl)cc6Cl)O5)cc4)CC3)cc2)c1=O (some centres undefined) | 6.40 | 18 | –
CCC(C)n1ncn(-c2ccc(N3CCN(c4ccc(OC[C@@H]5CO[C@@](Cn6ccnc6-c6ccccc6)(c6ccc(Cl)cc6Cl)O5)cc4)CC3)cc2)c1=O (some centres undefined) | 6.87 | 23 | Activity [10]: Active
CCC(C)n1ncn(-c2ccc(N3CCN(c4ccc(OC[C@@H]5CO[C@@](Cn6cnc(C(F)(F)F)n6)(c6ccc(Cl)cc6Cl)O5)cc4)CC3)cc2)c1=O (some centres undefined) | 6.57 | – | inhibition (INH) [2]: Not Active; Activity [5]: Active
CCC(C)n1ncn(-c2ccc(N3CCN(c4ccc(OCC5COC(Cn6cncn6)(c6ccc(Cl)cc6Cl)O5)cc4)CC3)cc2)c1=O (centres undefined) [ITRACONAZOLE] | – | 84 | inhibition at 5 µM [11]: 45%; Activity [5]: Active
CCC(C)n1ncn(-c2ccc(N3CCN(c4ccc(OC[C@@H]5CO[C@@](Cn6cnc(C)n6)(c6ccc(Cl)cc6Cl)O5)cc4)CC3)cc2)c1=O (some centres undefined) | 6.57 | 30 | –
CCC(C)n1ncn(-c2ccc(N3CCN(c4ccc(OC[C@@H]5CO[C@@](CC)(c6ccc(Cl)cc6Cl)O5)cc4)CC3)cc2)c1=O (some centres undefined) | 6.45 | – | inhibition (INH) [2]: Not Active
CCC(C)n1ncn(-c2ccc(N3CCN(c4ccc(OC[C@@H]5COC(c6ccc(Cl)cc6Cl)O5)cc4)CC3)cc2)c1=O (mixture of isomers) | 6.48 | – | inhibition (INH) [2]: Not Active
CCC(C)n1ncn(-c2ccc(N3CCN(c4ccc(OC[C@@H]5CO[C@@](CC6CCCC6)(c6ccc(Cl)cc6Cl)O5)cc4)CC3)cc2)c1=O (some centres undefined) | 6.29 | – | inhibition (INH) [2]: Not Active
CCC(C)n1ncn(-c2ccc(N3CCN(c4ccc(OC[C@@H]5CO[C@@](Cn6ccnc6C(C)C)(c6ccc(Cl)cc6Cl)O5)cc4)CC3)cc2)c1=O (some centres undefined) | 7.08 | 6 | Activity [5]: Active
